ChEMBL document CHEMBL4219037, “Modified biphenyl Hsp90 C-terminal inhibitors for the treatment of cancer” (Bioorg Med Chem Lett, 2017)
Activity calls are given as the source filed them. The rule behind the calls is not given here.

Columns and labels:
MCF7 = assay: Antiproliferative activity against human MCF7 cells after 72 hrs by MTS assay; format: functional, cell-based; details: MCF7, 72 h
In short: (§1)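 Cells kept in Advanced DMEM/F12 at 37 °C, 5% CO2, humidified. Seeded at 3000 cells/well, left 24 h, then given compound or vehicle in DMSO (1% DMSO final) at varying concentrations for 72 h. Viable cells read by MTS/PMS proliferation kit. Vehicle wells set to 100% proliferation. IC50 as mean ± SD of at least three separate experiments run in triplicate.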

SK-BR-3 = assay: Antiproliferative activity against human SKBR3 cells after 72 hrs by MTS assay; format: functional, cell-based; details: SK-BR-3, 72 h; in short: as §1
[1] = Antiproliferative activity against human LNCaP-LN3 cells after 72 hrs by MTS assay; format: functional, cell-based; details: LNCaP-LN3, 72 h; in short: as §1
[2] = Antiproliferative activity against human PC3MM2 cells after 72 hrs by MTS assay; format: functional, cell-based; details: PC3MM2, 72 h; in short: as §1
[3] = molecular target: T1, Heat shock protein HSP90 (Homo sapiens) (UniProt P07900+P08238); assay: Inhibition of C-terminal HSP90 in human MCF7 cells assessed as degradation of cyclin D1 at 2.945 to 29.45 uM after 24 hrs by Western blot analysis relative to control; format: cell-based
[4] = molecular target: T1, Heat shock protein HSP90 (Homo sapiens); assay: Inhibition of C-terminal HSP90 in human MCF7 cells assessed as degradation of cRAF at 2.945 to 29.45 uM after 24 hrs by Western blot analysis relative to control; format: cell-based
[5] = molecular target: T1, Heat shock protein HSP90 (Homo sapiens); assay: Inhibition of C-terminal HSP90 in human MCF7 cells assessed as degradation of HER2 at 2.945 to 29.45 uM after 24 hrs by Western blot analysis relative to control; format: cell-based
[6] = molecular target: T1, Heat shock protein HSP90 (Homo sapiens); assay: Inhibition of […] HSP90 in human MCF7 cells assessed as reduction in HSP90 expression at 2.945 to 29.45 uM after 24 hrs by Western blot analysis relative to control; format: cell-based
[7] = molecular target: T1, Heat shock protein HSP90 (Homo sapiens); assay: Inhibition of C-terminal HSP90 in human MCF7 cells assessed as degradation of cyclin D1 at 4.49 to 44.95 uM after 24 hrs by Western blot analysis relative to control; format: cell-based
[8] = molecular target: T1, Heat shock protein HSP90 (Homo sapiens); assay: Inhibition of C-terminal HSP90 in human MCF7 cells assessed as degradation of HER2 at 4.49 to 44.95 uM after 24 hrs by Western blot analysis relative to control; format: cell-based
[9] = molecular target: T1, Heat shock protein HSP90 (Homo sapiens); assay: Inhibition of C-terminal HSP90 in human MCF7 cells assessed as degradation of cRAF at 4.49 to 44.95 uM after 24 hrs by Western blot analysis relative to control; format: cell-based
[10] = molecular target: T1, Heat shock protein HSP90 (Homo sapiens); assay: Inhibition of […] HSP90 in human MCF7 cells assessed as reduction in HSP90 expression at 4.49 to 44.95 uM after 24 hrs by Western blot analysis relative to control; format: cell-based

SMILES	IC50 (MCF7)	IC50 (SK-BR-3)	inhibition [3]	inhibition [4]	inhibition [5]	inhibition [6]	inhibition [7]	inhibition [8]	inhibition [9]	inhibition [10]	IC50 [1]	IC50 [2]
COc1cccc(-c2cc(C(=O)NCCc3ccc(OC4CCN(C)CC4)cc3-c3cccc(F)c3)ccc2OC)c1	15.4 µM	23.7 µM									22.5 µM	5.49 µM
COc1cccc(-c2cc(C(=O)NCCc3ccc(OC4CCN(C)CC4)c(O)c3-c3cccc(F)c3)ccc2OC)c1	11.3 µM	9.29 µM									22.4 µM	8.61 µM
CC(C)=CCc1cc(C(=O)NCCc2cc(C)c(OC3CCN(C)CC3)cc2-c2cccc(F)c2)ccc1O	35.6 µM	15.2 µM									> 100 µM	> 100 µM
COc1cccc(-c2cc(C(=O)NCCc3cc(C)c(O[C@@H]4OC(C)(C)[C@H](OC)[C@@H](O)[C@H]4O)cc3-c3cccc(F)c3)ccc2OC)c1	> 50 µM	43.9 µM									> 100 µM	> 100 µM
CO[C@@H]1[C@@H](O)[C@@H](O)[C@H](Oc2ccc(CCNC(C)=O)c(-c3cccc(F)c3)c2)OC1(C)C [CEMDOMESPIB]	> 500 µM	> 500 µM									> 500 µM	> 500 µM
COc1cccc(-c2cc(C(=O)NCCc3c(O)cc(OC4CCN(C)CC4)cc3-c3cccc(F)c3)ccc2OC)c1	12.2 µM	15.7 µM									44.8 µM	> 50 µM
COc1cccc(-c2cc(C(=O)NCCc3ccc(O[C@@H]4OC(C)(C)[C@H](OC)[C@@H](O)[C@H]4O)cc3-c3cccc(F)c3)ccc2OC)c1	> 50 µM	> 50 µM									15.9 µM	> 50 µM
COc1cccc(-c2cc(C(=O)NCCc3c(O)cc(O[C@@H]4OC(C)(C)[C@H](OC)[C@@H](O)[C@H]4O)cc3-c3cccc(F)c3)ccc2OC)c1	23.8 µM	23.5 µM									> 50 µM	> 50 µM
COc1cccc(-c2cc(C(=O)NCCc3c(OC)cc(O[C@@H]4OC(C)(C)[C@H](OC)[C@@H](O)[C@H]4O)cc3-c3cccc(F)c3)ccc2OC)c1	44.7 µM	49.4 µM									8.09 µM	10.6 µM
COc1cccc(-c2cc(C(=O)NCCc3ccc(OC4CCN(C)CC4)c(C)c3-c3cccc(F)c3)ccc2OC)c1	17.8 µM	21.3 µM									> 50 µM	> 50 µM
COc1cccc(-c2cc(C(=O)NCCc3ccc(OC4CCN(C)CC4)c(N)c3-c3cccc(F)c3)ccc2OC)c1	11.3 µM	15.3 µM									22.4 µM	18.9 µM

The next compounds have a lower IC50 (MCF7) than those just listed; values first:

IC50 (MCF7)	IC50 (SK-BR-3)	inhibition [3]	inhibition [4]	inhibition [5]	inhibition [6]	inhibition [7]	inhibition [8]	inhibition [9]	inhibition [10]	SMILES	IC50 [1]	IC50 [2]
5.89 µM	7.59 µM	Active	Active	Active	inactive					CC(C)=CCc1cc(C(=O)NCCc2c(O)cc(OC3CCN(C)CC3)cc2-c2cccc(F)c2)ccc1O	22.8 µM	1.32 µM
8.71 µM	5.72 µM									COc1cccc(-c2cc(C(=O)NCCc3c(OC)cc(OC4CCN(C)CC4)cc3-c3cccc(F)c3)ccc2OC)c1	> 100 µM	32.1 µM
7.86 µM	8.16 µM									COc1cc(OC2CCN(C)CC2)cc(-c2cccc(F)c2)c1CCNC(=O)c1ccc(O)c(CC=C(C)C)c1	> 100 µM	1.84 µM
1.45 µM	3.25 µM									CC(C)=CCc1cc(C(=O)NCCc2ccc(OC3CCN(C)CC3)c(O)c2-c2cccc(F)c2)ccc1O	23.1 µM	42.3 µM
9.14 µM	7.81 µM									COc1cccc(-c2cc(C(=O)NCCc3cc(C)c(OC4CCN(C)CC4)cc3-c3cccc(F)c3)ccc2OC)c1	20.8 µM	13.9 µM
8.99 µM	43.5 µM					Active	Active	Active	inactive	COc1cccc(-c2cc(C(=O)NCCc3ccc(O[C@@H]4OC(C)(C)[C@H](OC)[C@@H](O)[C@H]4O)c(C)c3-c3cccc(F)c3)ccc2OC)c1	25.1 µM	> 50 µM
